Assay outcomes: PubChem BioAssay, several laboratories
CHT allo act: allosterically activates the human high affinity choline transporter; actives 0.49% (n = 310,000); Q9GZV3; AID 488977; B-score at 10 µM; CHT-expressing cells, membrane potential dye, choline EC20; stronger effect = higher value; LV-AA mutant CHT in HEK293 cells;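 active = initial fluorescence not abnormally high and integrated response B-score, plate-corrected, over 3 SD above library mean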
CHT inh: inhibitors of human choline transporter CHT. Q9GZV3. actives 0.86% (n = 310,000). AID 488975. B-score at 10 µM. CHT-expressing cells, membrane potential dye, choline response; stronger effect = lower value;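 active = B-score over 3 SD under the library average, and starting fluorescence ratio not unusually high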;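 note: choline stimulus applied at its EC90 after an EC20 pre-addition; B-score computed on integrated fluorescence ratio after choline addition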
TNAP inh hiacc: inhibitors of human TNAP at high phosphate acceptor concentration | AID 1135 | inhibition, % at 20 µM | purified TNAP, CDP-star luminescence, 1 M DEA | P05186 | actives 0.03% (n = 200,000);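 active = over 50% inhibition of tissue-nonspecific alkaline phosphatase at 20 µM in the single-dose screen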;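 note: plate controls were DMSO wells for no effect and EDTA-quenched wells as full inhibition for full effect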
Target sequence (P05186 whole entry, looked up): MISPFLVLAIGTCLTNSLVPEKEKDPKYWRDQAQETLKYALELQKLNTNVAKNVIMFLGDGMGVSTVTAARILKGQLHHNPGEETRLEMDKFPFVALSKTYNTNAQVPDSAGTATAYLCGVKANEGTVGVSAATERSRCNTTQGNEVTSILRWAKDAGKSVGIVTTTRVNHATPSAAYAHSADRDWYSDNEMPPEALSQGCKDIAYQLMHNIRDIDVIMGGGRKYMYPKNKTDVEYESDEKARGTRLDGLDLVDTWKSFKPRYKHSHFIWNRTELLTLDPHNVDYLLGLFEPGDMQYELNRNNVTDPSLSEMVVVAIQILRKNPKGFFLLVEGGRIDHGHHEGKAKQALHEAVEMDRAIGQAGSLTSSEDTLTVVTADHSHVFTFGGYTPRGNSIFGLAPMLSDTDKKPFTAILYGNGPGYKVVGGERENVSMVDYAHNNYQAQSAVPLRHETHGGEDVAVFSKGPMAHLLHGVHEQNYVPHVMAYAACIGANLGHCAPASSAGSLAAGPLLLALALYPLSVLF
ABCB6 inh MLPCN: inhibitors of human ABC transporter ABCB6; Q9NP58; K562-ABCB6 porphyrin accumulation, flow cytometry, 1 h; stronger effect = lower value; actives 0.19% (n = 360,000); AID 602162; fluorescence ratio to DMSO, % at 10 µM;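 active = fluorescence ratio to DMSO below 75%, the collection mean minus 3 SD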;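 note: signal is porphyrin accumulated inside mitochondria; 100% equals median channel fluorescence of DMSO control wells; lower ratio means ABCB6 inhibition with less porphyrin fluorescence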
TNAP act hi DEA: TNAP (human) activation, high acceptor; P05186; purified TNAP, CDP-star luminescence, 1 M DEA, 30 min; stronger effect = higher value; 0 = EDTA background, 1 = DMSO-only activity; activation factor at 20 µM; 200,000 tested, under 10 active;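 active = activation factor at least 2 at 20 µM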
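Control set: EDTA negative control, DMSO positive control / Assay system: human TNAP / Quantity: TNAP 1/800 final / Evaluation: TNAP activation factor scaled between EDTA and DMSO control wells / Measured by: luminescent substrate turnover signal / Compound dosing: one dose, 20 µM / Times: 30 min enzyme reaction at room temperature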
TNAP inh no acc: blocks human TNAP activity with no phosphate acceptor present; P05186; purified TNAP, CDP-star luminescence, 30 min; inhibition, % at 20 µM; actives 0.26% (n = 200,000);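 active = tissue-nonspecific alkaline phosphatase inhibition above about 50% at 20 µM in the single-dose screen, limit read from the data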;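 note: 0% = DMSO negative control and 100% = EDTA positive control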
CHT inh conf: confirmation of human choline transporter CHT inhibitors. CHT activity remaining % of control (stronger effect = lower value), % at 10 µM. AID 493221. actives 70% (n = 2,400). CHT-expressing cells, choline membrane potential dye; LV-to-AA substituted CHT, HEK293 cells. shares compounds with CHT inh;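 active = choline transporter activity left, mean of duplicates at 10 µM, below buffer-only control mean minus 3 SD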;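 note: depolarization triggered by choline at its EC90 following an EC20 pre-addition; 0% = hemicholinium-3 full block and 100% = buffer-only control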
HEK293 CHT ctr: counter-screen for CHT inhibitors: effect in parental HEK293 cells; shares compounds with CHT inh; membrane potential dye, choline response; active = decrease or increase beyond buffer ±3SD; membrane potential ratio readout (active if shifted either direction beyond buffer ±3SD; no single direction) at 10 µM; actives 4% (n = 2,400); AID 493222;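 note: parental cells lack the transporter so any hit is non-specific; ratio is peak minus trough fluorescence over baseline after EC90 choline challenge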
Starred values were filed as active, the others as inactive; i = inactive; x = no result shown. This is a sample that favours compounds with a hit; in the whole collection about 1.4% have one here.

SMILES | CHT allo act | CHT inh | TNAP inh hiacc | ABCB6 inh MLPCN | TNAP act hi DEA | TNAP inh no acc | CHT inh conf | HEK293 CHT ctr
Cc1ccc(OCC(=O)Nc2cccc(-c3nnc(-c4ccccc4)o3)c2)cc1 | i | i | -4 | 112 | 1 | -14 | x | x
NC(=O)CC(NC(=O)Cc1ccc(Br)cc1)c1ccc(NCCc2ccccc2F)c([N+](=O)[O-])c1 (configuration not stated) | i | i | x | 89 | x | x | x | x
Cc1cccc(C)c1OCc1cc(C(=O)N2CCN(C3CCCC3)CC2)no1 | i | -6.3* | x | 81 | x | x | 53%* | i
O=C(CSc1ccc2ccccc2c1)Nc1ccncc1 | i | -6* | -6 | 94 | 1.1 | -4 | 52%* | i
CCn1c(=O)n(CC)c2cc(S(=O)(=O)N3CCc4ccccc43)ccc21 | i | -5.9* | -3 | 93 | 1 | -16 | 44%* | i
O=C(NCCN1CCCC1)c1ccc2c(c1)N(Cc1cccc(Cl)c1)C(=O)c1ccccc1S2(=O)=O | i | -9.5* | x | 101 | x | x | 34%* | i
Cc1ccc2c(c1)N(C(=O)CCC(=O)NCCCN1CCN(C)CC1)CC(C)O2 (configuration not stated) | i | i | x | 97 | x | x | x | x
COc1cc(/C=C2\SC(=S)N(NC(=O)c3ccncc3)C2=O)ccc1O | i | -9.8* | x | 192 | x | x | -0.4%* | -8.5*
CCCCN1C(C)=CC(=C2C(=O)c3ccccc3C2=O)C=C1C | i | i | 2 | 97 | 1 | 4 | x | x
Cc1ccc(S[C@@H](CCN2CC[C@H](NC(=O)OCc3ccccc3)CCC2=O)c2ccccc2)cc1 | i | i | x | 97 | x | x | x | x
C[C@H](CO)N1C[C@H](C)[C@@H](CN(C)S(=O)(=O)c2ccccc2)Oc2c(NC(=O)CCC(F)(F)F)cccc2C1=O | x | x | x | 101 | x | x | x | x
Cc1ccc(NC(=O)c2ccccc2NS(=O)(=O)c2ccc(Cl)s2)cc1S(=O)(=O)N1CCOCC1 | i | -11* | -2 | 97 | 1 | -18 | 40%* | i
Fc1ccc(OCCOCCOc2cccc3[nH]ccc23)cc1 | i | -5.3* | -2 | 97 | 1 | -2 | i | i
CCN1CCN(C(=O)C2CC(=O)N(c3ccc(Cl)cc3)C2)CC1 (configuration not stated) | i | i | x | 84 | x | x | x | x
O=C(O)c1cc([N+](=O)[O-])cc([N+](=O)[O-])c1N1CCN(c2cccc(C(F)(F)F)c2)CC1 | i | -5.3* | x | 107 | x | x | i | i
CCOC(=O)CNC(=O)CSc1nccn1Cc1ccco1 | i | i | -4 | 95 | 1 | -8 | x | x
CC1(C)C(=O)C=C(N2CCCCC2)c2ccccc21 | x | x | x | 98 | x | x | x | x
COc1cccc(/C=N/NC(=O)c2cc(-c3cccn3C)n[nH]2)c1O | i | i | 2 | 98 | 1 | -157 | x | x
CC1CN(C(=O)CCC(=O)NC(C)c2ccccc2)c2cc(Cl)ccc2O1 (configuration not stated) | i | i | x | 93 | x | x | 24%* | i
Oc1ccc(/C=N/Nc2nn3cnnc3c3ccccc23)cc1 | i | i | x | 95 | x | x | x | x
CN(C)c1ccc(CNc2nc(-c3ccccc3)nn2S(C)(=O)=O)cc1 | i | i | -5 | 90 | 1 | -9 | x | x
COc1ccc(NC(=O)CN2CCN(C(=S)NC3CCCC3)CC2)cc1 | i | -6.3* | x | 98 | x | x | i | i
O=C(NC1CCCCC1)N(Cc1ccccc1)Cc1ccco1 | i | -5.6* | -1 | 117 | 1 | -4 | 70%* | i
CCCCn1c(NC(C)CC)nc2c1c(=O)[nH]c(=O)n2C (configuration not stated) | i | -5.5* | -7 | 99 | 1.1 | -1 | 37%* | -8.9*
Cc1cc(C)c2nc(N3CCN(C)CC3)c(C#N)cc2c1 | i | i | -7 | 92 | 1.1 | -8 | x | x
SMILES | CHT allo act | CHT inh | TNAP inh hiacc | ABCB6 inh MLPCN | TNAP act hi DEA | TNAP inh no acc | CHT inh conf | HEK293 CHT ctr
COc1ccc(C(=O)NC(C)CCn2cccn2)cc1OC1CCN(C(C)C)CC1 (configuration not stated) | i | -9.8* | x | 104 | x | x | 13%* | i
CSc1nc(Cl)cc(N2CCOCC2)n1 | i | i | 1 | 97 | 1 | -3 | x | x
S=c1nc(-c2cc(Cl)cc(Cl)c2)[nH][nH]1 | i | -5.8* | x | 101 | x | x | 32%* | i
O=C(NCc1ccncc1)c1cc(F)c(F)cc1Cl | i | i | -7 | 95 | 1.1 | -10 | x | x
Cc1ccc(C(=O)Nc2cccc(C(F)(F)F)c2)cc1NC(=O)c1csc(-c2ccncc2)n1 | i | -8* | x | 95 | x | x | 25%* | i
NC(=O)c1sc(-c2ccsc2)cc1NS(=O)(=O)c1ccc(C(F)(F)F)cc1 | i | -6.9* | x | 102 | x | x | i | i
CN(Cc1cccs1)c1ncnc2sccc12 | i | -7.4* | -7 | 84 | 1.1 | 2 | 50%* | i
COc1ccc(-c2cc(C(=O)N3CCN(c4ccccc4)CC3)c3ccccc3n2)cc1OC | i | i | -6 | 96 | 1.1 | -2 | x | x
Cc1ccc(C(C)NC(=S)NCc2ccc(F)cc2)cc1C (configuration not stated) | i | -5.1* | x | 89 | x | x | 71%* | i
COc1cc(/C=C2/C(=O)ON=C2c2ccccc2)ccc1O | i | -6.7* | 37 | 88 | 0.6 | 52* | 37%* | i
Cc1ccccc1-c1cc(C(=O)NCC2CC2)nn1CC1CC(c2cccc([N+](=O)[O-])c2)=NO1 (configuration not stated) | x | x | x | 94 | x | x | x | x
Clc1ccc(SCc2cn3ccccc3n2)cc1 | i | i | -7 | 91 | 1.1 | -1 | x | x
Cc1nc(/N=C(\N)NC(=O)c2ccccc2)nc2ccccc12 | i | i | -2 | 101 | 1 | -4 | x | x
Cc1ccccc1OCCSc1nnc(C)n1-c1ccccc1 | i | -5.2* | -4 | 87 | 1 | -22 | i | i
CC(C)NS(=O)(=O)c1ccc(CCC(=O)N2CCc3ccccc3C2)cc1 | i | -5.1* | -2 | 105 | 1 | -11 | 46%* | i
